Measurements published in ChEMBL document CHEMBL1165965, “Synthesis and structure-activity relationships of 1,2,3,4-tetrahydropyrido[2,3-b]pyrazines as potent and selective inhibitors of the anaplastic lymphoma kinase” (Bioorg Med Chem, 2010).

Columns and labels:
[1] = molecular target: T1, Rhodopsin kinase GRK1 (Homo sapiens) (UniProt Q15835); assay: Inhibition of GRK1 at 1 uM
T1 sequence (whole entry): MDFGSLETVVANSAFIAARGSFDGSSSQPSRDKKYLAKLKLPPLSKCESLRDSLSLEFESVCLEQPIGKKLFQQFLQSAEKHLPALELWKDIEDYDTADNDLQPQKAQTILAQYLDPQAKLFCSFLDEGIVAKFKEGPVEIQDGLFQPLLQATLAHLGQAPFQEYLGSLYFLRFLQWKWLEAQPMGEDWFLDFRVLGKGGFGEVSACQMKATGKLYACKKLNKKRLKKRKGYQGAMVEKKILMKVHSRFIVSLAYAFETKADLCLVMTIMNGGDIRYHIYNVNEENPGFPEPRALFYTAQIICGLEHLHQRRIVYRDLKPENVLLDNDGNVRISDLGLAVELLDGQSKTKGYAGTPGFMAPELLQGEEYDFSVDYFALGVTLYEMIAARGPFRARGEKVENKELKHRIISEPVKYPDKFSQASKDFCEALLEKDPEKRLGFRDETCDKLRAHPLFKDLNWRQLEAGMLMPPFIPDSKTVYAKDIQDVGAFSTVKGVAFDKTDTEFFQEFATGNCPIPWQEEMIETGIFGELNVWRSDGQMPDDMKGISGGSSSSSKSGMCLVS

[2] = molecular target: Calcium/calmodulin-dependent protein kinase type 1G (Homo sapiens) (UniProt Q96NX5); assay: Inhibition of CAMK1G at 1 uM
How it was run: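 Ambit KINOMEscan screen at a single concentration across a 250–400 kinase panel, recorded as percent inhibition. Selectivity was expressed as S(90), the fraction of kinases inhibited >90%.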

[3] = molecular target: Serine/threonine-protein kinase PLK1 (Homo sapiens) (UniProt P53350); assay: Inhibition of PLK1 at 1 uM
[4] = molecular target: T2, Serine/threonine-protein kinase LATS2 (Homo sapiens) (UniProt Q9NRM7); assay: Inhibition of LATS2 at 1 uM
T2 sequence (whole entry): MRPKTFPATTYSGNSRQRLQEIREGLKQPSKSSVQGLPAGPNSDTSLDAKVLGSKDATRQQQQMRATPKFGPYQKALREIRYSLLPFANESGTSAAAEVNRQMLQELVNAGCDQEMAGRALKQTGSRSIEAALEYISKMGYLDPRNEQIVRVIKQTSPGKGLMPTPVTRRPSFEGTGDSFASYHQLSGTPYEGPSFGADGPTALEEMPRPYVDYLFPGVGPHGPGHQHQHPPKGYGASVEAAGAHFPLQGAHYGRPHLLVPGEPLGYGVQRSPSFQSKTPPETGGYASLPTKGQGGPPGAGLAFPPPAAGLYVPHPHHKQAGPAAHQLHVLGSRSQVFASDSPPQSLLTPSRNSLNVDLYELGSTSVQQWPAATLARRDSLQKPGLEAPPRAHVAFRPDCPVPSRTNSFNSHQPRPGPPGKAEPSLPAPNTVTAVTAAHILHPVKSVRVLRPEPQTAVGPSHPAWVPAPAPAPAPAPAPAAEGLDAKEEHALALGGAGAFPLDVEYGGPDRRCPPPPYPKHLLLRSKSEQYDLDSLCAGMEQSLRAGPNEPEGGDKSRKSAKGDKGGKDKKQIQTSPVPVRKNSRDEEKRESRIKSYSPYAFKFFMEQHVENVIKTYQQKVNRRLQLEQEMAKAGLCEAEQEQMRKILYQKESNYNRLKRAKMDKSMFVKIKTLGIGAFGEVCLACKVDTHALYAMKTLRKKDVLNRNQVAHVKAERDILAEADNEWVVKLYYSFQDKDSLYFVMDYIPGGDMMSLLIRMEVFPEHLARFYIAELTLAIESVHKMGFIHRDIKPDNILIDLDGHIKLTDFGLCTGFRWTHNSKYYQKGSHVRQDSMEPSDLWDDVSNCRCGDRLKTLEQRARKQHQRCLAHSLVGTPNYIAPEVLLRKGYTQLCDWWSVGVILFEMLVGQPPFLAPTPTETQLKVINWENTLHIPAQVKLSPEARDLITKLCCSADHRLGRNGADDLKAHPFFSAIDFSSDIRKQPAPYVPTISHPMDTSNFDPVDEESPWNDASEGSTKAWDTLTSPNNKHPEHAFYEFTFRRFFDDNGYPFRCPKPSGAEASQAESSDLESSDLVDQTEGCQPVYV

[5] = molecular target: Casein kinase II subunit alpha' (Homo sapiens) (UniProt P19784); assay: Inhibition of CSNK2A2 at 1 uM
How it was run: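 Single-concentration screen using Ambit Bioscience KINOMEscan technology across a panel of 250–400 kinases. Per-kinase inhibition from this screen was summarized as S(90), the fraction of kinases inhibited by more than 90%.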

Measured: inhibition

Chain of Serine/threonine-protein kinase PLK1 (Homo sapiens) (P53350 whole entry): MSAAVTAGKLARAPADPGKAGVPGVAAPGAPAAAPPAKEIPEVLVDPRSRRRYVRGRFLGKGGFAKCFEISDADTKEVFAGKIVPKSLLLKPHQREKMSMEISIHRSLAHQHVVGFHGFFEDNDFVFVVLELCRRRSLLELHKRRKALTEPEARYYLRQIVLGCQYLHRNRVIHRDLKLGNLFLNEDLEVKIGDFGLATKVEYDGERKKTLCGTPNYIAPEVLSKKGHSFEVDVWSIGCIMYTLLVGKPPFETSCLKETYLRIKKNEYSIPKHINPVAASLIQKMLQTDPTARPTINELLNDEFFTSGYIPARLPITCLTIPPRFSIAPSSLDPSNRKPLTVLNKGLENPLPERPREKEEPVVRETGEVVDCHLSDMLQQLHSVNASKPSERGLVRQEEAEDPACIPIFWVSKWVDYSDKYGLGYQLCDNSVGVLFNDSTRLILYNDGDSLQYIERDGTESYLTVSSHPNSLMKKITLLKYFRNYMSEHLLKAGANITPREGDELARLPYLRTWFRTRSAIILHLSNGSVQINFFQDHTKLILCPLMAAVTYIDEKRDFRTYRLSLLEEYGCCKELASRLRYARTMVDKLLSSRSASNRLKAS
Chain of Calcium/calmodulin-dependent protein kinase type 1G (Homo sapiens) (Q96NX5 whole entry): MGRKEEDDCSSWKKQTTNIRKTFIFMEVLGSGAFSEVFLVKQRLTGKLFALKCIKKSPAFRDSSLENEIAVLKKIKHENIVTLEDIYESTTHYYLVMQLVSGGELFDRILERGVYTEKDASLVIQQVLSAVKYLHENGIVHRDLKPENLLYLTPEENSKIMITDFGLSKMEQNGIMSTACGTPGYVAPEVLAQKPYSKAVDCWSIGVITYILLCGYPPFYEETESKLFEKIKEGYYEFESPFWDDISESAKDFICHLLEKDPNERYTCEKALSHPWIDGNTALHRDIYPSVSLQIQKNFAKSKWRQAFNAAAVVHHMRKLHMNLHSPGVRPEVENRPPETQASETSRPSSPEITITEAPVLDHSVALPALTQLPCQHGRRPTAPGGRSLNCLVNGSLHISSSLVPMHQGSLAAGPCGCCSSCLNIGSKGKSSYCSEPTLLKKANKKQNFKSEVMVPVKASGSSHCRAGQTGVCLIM
Chain of Casein kinase II subunit alpha' (Homo sapiens) (P19784 whole entry, looked up): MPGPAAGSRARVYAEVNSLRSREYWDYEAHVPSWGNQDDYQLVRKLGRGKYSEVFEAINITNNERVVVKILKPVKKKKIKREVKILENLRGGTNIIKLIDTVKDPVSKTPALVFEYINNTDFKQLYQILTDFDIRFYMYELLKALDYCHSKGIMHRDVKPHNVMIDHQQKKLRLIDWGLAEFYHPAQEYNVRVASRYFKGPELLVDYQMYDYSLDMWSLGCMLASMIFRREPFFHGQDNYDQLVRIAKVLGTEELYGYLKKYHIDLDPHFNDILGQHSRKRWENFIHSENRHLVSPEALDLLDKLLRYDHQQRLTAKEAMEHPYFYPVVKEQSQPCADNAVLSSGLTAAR

CN1CCN(c2ccc(-c3cnc4c(c3)N(Cc3cc(F)ccc3F)CCN4)cn2)CC1
< 50%: all assays above

CC(=O)N1CCN(c2cc(-c3cnc4c(c3)N(Cc3cc(Cl)ccc3C(F)(F)F)CCN4)ccn2)CC1
< 50%: all assays above

CN1CCN(c2ccc(-c3cnc4c(c3)N(Cc3c(F)ccc(F)c3Cl)CCN4)cn2)CC1
< 50%: all assays above

FC(F)(F)c1ccc(Cl)cc1CN1CCNc2ncc(-c3ccnc(N4CCNCC4)c3)cc21
< 50%: all assays above

CN1CCN(c2ccc(-c3cnc4c(c3)N(Cc3cc(Cl)ccc3Cl)CCN4)cn2)CC1
< 50%: all assays above

O=C(c1ccc(-c2cnc3c(c2)N(Cc2cc(Cl)ccc2C(F)(F)F)CCN3)cc1)N1CCC(N2CCCC2)CC1
< 50%: [2] | [3] | [5]

O=C(O)c1ccc(-c2cnc3c(c2)N(Cc2cc(Cl)ccc2C(F)(F)F)CCN3)cc1
< 50%: [2] | [3] | [5]

CN1CCN(c2ccc(-c3cnc4c(c3)N(Cc3cc(Cl)ccc3C(F)(F)F)CCN4)cn2)CC1
< 50%: all assays above

O=C(c1ccc(-c2cnc3c(c2)N(Cc2cc(Cl)ccc2C(F)(F)F)CCN3)cc1)N1CCCCC1
< 50%: [2] | [3] | [5]

COC1CCN(C(=O)c2ccc(-c3cnc4c(c3)N(Cc3cc(Cl)ccc3C(F)(F)F)CCN4)cc2)CC1
< 50%: [2] | [3] | [5]
